Source: ChEMBL document CHEMBL4354812, “N-Benzyl/Aryl Substituted Tryptanthrin as Dual Inhibitors of Indoleamine 2,3-Dioxygenase and Tryptophan 2,3-Dioxygenase” (J Med Chem, 2019)
Calls of active or inactive are those of the source. The rule behind the calls is not given here.

Assays:
[1] = biological target: T1, Tryptophan 2,3-dioxygenase (Homo sapiens, UniProt P48775); experiment: Uncompetitive inhibition of recombinant human TDO expressed in Escherichia coli BL21 (DE3) assessed as assessed as inhibition constant using varying concentration of L-tryptophan as substrate by Dixon plot analysis
In short: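 Enzymatic assays of the kynurenine-forming reaction were run with varying L-Trp. Ki was derived by plotting [S]/V against inhibitor concentration [I], with inhibition type assigned from the graphical pattern.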
Target sequence in this assay (P48775 whole entry): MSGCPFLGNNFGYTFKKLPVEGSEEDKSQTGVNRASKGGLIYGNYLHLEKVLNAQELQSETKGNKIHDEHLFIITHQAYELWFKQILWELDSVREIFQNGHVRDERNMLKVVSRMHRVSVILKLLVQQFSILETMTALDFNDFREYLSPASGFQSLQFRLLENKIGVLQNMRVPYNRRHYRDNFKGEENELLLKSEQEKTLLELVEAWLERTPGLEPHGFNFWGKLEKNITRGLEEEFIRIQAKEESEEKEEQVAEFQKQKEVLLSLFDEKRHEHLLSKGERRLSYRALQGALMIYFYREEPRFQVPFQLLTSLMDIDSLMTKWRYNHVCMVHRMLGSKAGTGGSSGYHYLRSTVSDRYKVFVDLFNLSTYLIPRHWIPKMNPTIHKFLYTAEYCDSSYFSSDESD

[2] = species: Homo sapiens; experiment: Inhibition of IDO1/TDO in IFNgamma-treated human HeLa cells assessed as T cell proliferation at 500 nM measured after 2 days in presence of IL-2, anti-CD3 and IFN-gamma by CFSE dye based flow cytometry analysis (reference value: 11.7 %); parameters: scale not given: the % may be the effect or the level left
In short: (§1)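 CFSE-labelled human PBMC lymphocytes (1 × 10⁶/well) were cocultured with HeLa cells (2 × 10⁵/well), a 5:1 ratio, in 150 U/mL IL-2, 100 ng/mL anti-CD3 and 60 ng/mL IFN-γ. Compound was tested at 40 nM, 200 nM, 500 nM or 1 μM. Proliferation was read by flow cytometry after 2 days, three independent experiments.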

[3] = species: Homo sapiens; experiment: Inhibition of IDO1/TDO in IFNgamma-treated human HeLa cells assessed as T cell proliferation at 200 nM measured after 2 days in presence of IL-2, anti-CD3 and IFN-gamma by CFSE dye based flow cytometry analysis (reference value: 11.7 %); parameters: scale not given: the % may be the effect or the level left; in short: as §1
[4] = tested on: Rattus norvegicus; experiment: In vivo inhibition of IDO1/2/TDO in Sprague-Dawley rat assessed as decrease in kynurenine level in lung at 30 mg/kg, ig administered as single dose by LC-MS analysis; assay type: functional, organism-based
In short: (§2)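 Naive SD rats received a single ig dose of 30 mg/kg in 0.5% CMC-Na, with vehicle as control. Lungs were dissected and Trp and Kyn quantified by LC–MS, with the Kyn/Trp ratio calculated. n = 3–4 rats/group.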

[5] = tested on: H22; experiment: Antitumor activity against mouse H22 cells implanted in Kunming mouse assessed as reduction in tumor volume at 45 mg/kg, po qd administered for 2 weeks and measured at 2 days interval during compound dosing relative to control; assay type: functional; parameters: scale not given: the % may be the effect or the level left
In short: (§3)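 Tumor cells (LLC, or H22 ascites cells after two intraperitoneal passages in Kunming mice) injected sc into the right forelimb at 2 × 10⁶ per mouse, in female 6–8-week C57BL/6 or Kunming mice. Oral dosing once daily began at 5 mm tumor diameter and continued 2 weeks. Vehicle was 0.5% CMC-Na. Volume was read by caliper every 2 days as long × short²/2. Tumors were weighed at sacrifice. n = 9–10/group.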

[6] = tested on: Rattus norvegicus; experiment: In vivo inhibition of IDO1/2/TDO in Sprague-Dawley rat assessed as decrease in kynurenine/tryptophan ratio in lung at 30 mg/kg, ig administered as single dose by LC-MS analysis; assay type: functional, organism-based; in short: as §2
[7] = tested on: Rattus norvegicus; experiment: In vivo inhibition of IDO1/2/TDO in Sprague-Dawley rat assessed as increase in tryptophan level in lung at 30 mg/kg, ig administered as single dose by LC-MS analysis; assay type: functional, organism-based; in short: as §2
[8] = biological target: T1, Tryptophan 2,3-dioxygenase; experiment: Binding affinity to human TDO assessed as change in spectral signal at 200 uM by CPMG NMR spectrometry analysis
Target sequence in this assay (P48775 whole entry, looked up): as the sequence (P48775 whole entry) above

[9] = tested on: Mus musculus; experiment: In vivo blockade of kynurenine pathway in C57BL/6 mouse implanted with mouse LLC cells assessed as increase in tryptophan level in tumor at 45 mg/kg, po qd for 2 weeks by LC-MS analysis; assay type: functional, organism-based
In short: (§4)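 LLC tumor-bearing C57BL/6 mice received oral dosing once daily in 0.5% CMC-Na for 2 weeks. Tumors were dissected and Trp and Kyn measured by LC–MS on a C18 column with acetonitrile/0.1% formic acid gradient (5–80%), positive ion mode, m/z 205 (Trp) and 209 (Kyn), metronidazole internal standard. Kyn/Trp ratio calculated. n = 4–6/group.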

[10] = tested on: Mus musculus; experiment: In vivo blockade of kynurenine pathway in C57BL/6 mouse implanted with mouse LLC cells assessed as decrease in kynurenine/tryptophan ratio in tumor at 45 mg/kg, po qd for 2 weeks by LC-MS analysis; assay type: functional, organism-based; in short: as §4
[11] = tested on: H22; experiment: Antitumor activity against mouse H22 cells implanted in Kunming mouse assessed as reduction in tumor weight at 45 mg/kg, po qd administered for 2 weeks and measured post-treatment relative to control; assay type: functional; parameters: scale not given: the % may be the effect or the level left; in short: as §3
[12] = tested on: Mus musculus; experiment: In vivo blockade of kynurenine pathway in Kunming mouse implanted with mouse H22 cells assessed as increase in tryptophan level in serum at 45 mg/kg, po qd for 2 weeks by HPLC analysis; assay type: functional, organism-based
In short: (§5)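 H22 tumor-bearing Kunming mice received oral dosing once daily in 0.5% CMC-Na for 2 weeks. Serum Trp and Kyn were measured by HPLC on a C18 column with 15 mM sodium acetate (pH 3.6) containing 4% acetonitrile, UV detection at 280 and 360 nm. Kyn/Trp ratio calculated. n = 9–10/group.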

[13] = species: Homo sapiens; experiment: Inhibition of IDO1/TDO in IFNgamma-treated human HeLa cells assessed as T cell proliferation at 40 nM measured after 2 days in presence of IL-2, anti-CD3 and IFN-gamma by CFSE dye based flow cytometry analysis (reference value: 11.7 %); parameters: scale not given: the % may be the effect or the level left; in short: as §1
[14] = tested on: Lewis lung carcinoma cell line; experiment: Antitumor activity against mouse LLC cells implanted in C57BL/6 mouse assessed as reduction in tumor weight at 45 mg/kg, po qd administered for 2 weeks and measured post-treatment; assay type: functional, organism-based; in short: as §3
[15] = biological target: T1, Tryptophan 2,3-dioxygenase; experiment: Binding affinity to human TDO at 200 uM by STD NMR spectrometry analysis
Target sequence in this assay (P48775 whole entry, looked up): as the sequence (P48775 whole entry) above

[16] = tested on: Mus musculus; experiment: In vivo blockade of kynurenine pathway in C57BL/6 mouse implanted with mouse LLC cells assessed as decrease in kynurenine level in tumor at 45 mg/kg, po qd for 2 weeks by LC-MS analysis; assay type: functional, organism-based; in short: as §4
[17] = tested on: Mus musculus; experiment: In vivo inhibition of IDO1/2/TDO in C57BL/6 mouse assessed as decrease in LPS-stimulated kynurenine pathway by measuring decrease in ratio of kynurenine to tryptophan level in serum at 60 mg/kg, ig pretreated for 24 hrs with Escherichia coli LPS followed by compound treatment measured at 24 hrs post-treatment by HPLC analysis; assay type: functional, organism-based
In short: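 C57BL/6 mice were given ip saline or E. coli LPS 5 mg/kg. 24 h later they received ig 60 mg/kg compound or 0.5% CMC-Na. Blood was taken at 1, 6, 12, 24 and 30 h after dosing. Serum Trp and Kyn were measured by HPLC and the Kyn/Trp ratio calculated. n = 3–5 mice/group.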

[18] = tested on: Mus musculus; experiment: In vivo blockade of kynurenine pathway in Kunming mouse implanted with mouse H22 cells assessed as decrease in kynurenine/tryptophan ratio in serum at 45 mg/kg, po qd for 2 weeks by HPLC analysis; assay type: functional, organism-based; in short: as §5
[19] = species: Homo sapiens; experiment: Inhibition of IDO1/TDO in IFNgamma-treated human HeLa cells assessed as T cell proliferation at 1 uM measured after 2 days in presence of IL-2, anti-CD3 and IFN-gamma by CFSE dye based flow cytometry analysis (reference value: 11.7 %); parameters: scale not given: the % may be the effect or the level left; in short: as §1
[20] = tested on: Lewis lung carcinoma cell line; experiment: Antitumor activity against mouse LLC cells implanted in C57BL/6 mouse assessed as tumor regression at 45 mg/kg, po qd administered for 2 weeks and measured post-treatment; assay type: functional, organism-based; in short: as §3
[21] = tested on: Lewis lung carcinoma cell line; experiment: Antitumor activity against mouse LLC cells implanted in C57BL/6 mouse assessed as reduction in tumor volume at 45 mg/kg, po qd administered for 2 weeks and measured at 2 days interval during compound dosing relative to control; assay type: functional; parameters: scale not given: the % may be the effect or the level left; in short: as §3

Ki [1]: 310 nM
Activity [2]: 51.4%
Activity [3]: 39.8%
Activity [8]: Active
Activity [13]: 37.2%
Activity [15]: Active
Activity [19]: 52.8%
Compound: CN1CCN(Cc2ccc3nc4n(c(=O)c3c2)-c2ccc(F)cc2C4=O)CC1
inhibition [4]: Active
Activity [5]: 47.3%
inhibition [6]: Active
inhibition [7]: Active
Activity [9]: inactive
Activity [10]: Active
Activity [11]: 55.4%
Activity [12]: Active
Activity [14]: Active
Activity [16]: Active
inhibition [17]: Active
Activity [18]: Active
Activity [20]: inactive
Activity [21]: 56.2%
